# TRPC6 act: activators of mouse TRPC6 channel. Q61143. HEK293-TRPC6 membrane potential dye fluorescence; active compounds read high. B-score at 10 µM. 310,000 tested, 0.13% active. AID 2550;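 active = B-score of the integrated fluorescence ratio above library mean plus 3 SD, and starting fluorescence ratio within library mean plus 5 SD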;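 note: higher score means more depolarization so channel activation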
# Target sequence (Q61143 whole entry, looked up): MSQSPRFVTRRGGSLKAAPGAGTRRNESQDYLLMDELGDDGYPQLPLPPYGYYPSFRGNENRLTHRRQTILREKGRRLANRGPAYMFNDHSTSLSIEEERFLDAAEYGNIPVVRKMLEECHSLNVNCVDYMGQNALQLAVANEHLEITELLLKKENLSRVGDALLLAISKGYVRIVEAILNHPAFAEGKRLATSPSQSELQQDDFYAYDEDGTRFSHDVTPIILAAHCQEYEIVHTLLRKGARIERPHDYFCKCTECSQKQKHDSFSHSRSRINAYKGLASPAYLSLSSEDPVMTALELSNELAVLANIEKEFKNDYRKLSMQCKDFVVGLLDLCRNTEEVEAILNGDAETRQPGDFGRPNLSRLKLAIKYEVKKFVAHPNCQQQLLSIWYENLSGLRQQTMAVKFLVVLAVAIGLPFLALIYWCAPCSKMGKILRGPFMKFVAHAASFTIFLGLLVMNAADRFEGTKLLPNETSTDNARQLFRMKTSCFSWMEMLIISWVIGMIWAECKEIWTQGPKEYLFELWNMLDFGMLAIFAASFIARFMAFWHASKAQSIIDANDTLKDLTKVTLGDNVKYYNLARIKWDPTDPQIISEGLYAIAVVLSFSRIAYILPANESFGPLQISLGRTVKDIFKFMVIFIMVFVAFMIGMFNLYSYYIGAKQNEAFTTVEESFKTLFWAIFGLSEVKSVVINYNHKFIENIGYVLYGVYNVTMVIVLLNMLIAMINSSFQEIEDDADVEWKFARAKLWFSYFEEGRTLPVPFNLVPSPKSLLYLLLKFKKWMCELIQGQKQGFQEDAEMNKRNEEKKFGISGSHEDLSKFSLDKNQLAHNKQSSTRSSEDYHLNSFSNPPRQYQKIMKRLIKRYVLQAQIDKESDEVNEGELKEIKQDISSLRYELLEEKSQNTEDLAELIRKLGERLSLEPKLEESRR
# TRPC4 potent: allosteric potentiators of mouse TRPC4 channel; 310,000 tested, 0.42% active; HEK293 TRPC4beta/mu-opioid, DAMGO EC20, Fluo-4 Ca2+ flux; active compounds read high; B-score at 10 µM; Q9QUQ5;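 active = B-score of calcium response area above 5 SD of library B-scores, with initial fluorescence ratio within 5 SD of library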;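 note: B-score of integrated fluorescence ratio over time as area under calcium response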
# TRPC6 inh: inhibitors of mouse TRPC6 channel; Q61143; HEK293-TRPC6, membrane potential dye, ACh-evoked depolarization; active compounds read low; B-score at 10 µM; 310,000 tested, 1.1% active; AID 2553;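 active = B-score under library mean minus 3 SD, initial fluorescence not abnormally high, positive integrated signal ratio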;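 note: B-score derived from integrated fluorescence ratio over the kinetic read; more negative B-score means stronger inhibition of depolarization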
# TRPC4 inh: TRPC4 (mouse) channel inhibition | Q9QUQ5 | HEK293 TRPC4beta/mu-opioid, DAMGO-evoked Fluo4 calcium flux; active compounds read low | B-score at 10 µM | 300,000 tested, 0.39% active | AID 2247;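 active = B-score over 3 SD under the library average, no early fluorescence shift, positive overall ratio signal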
#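 Assay system: TRPC4beta/mu-opioid receptor HEK293 cell line; compound dosing: single concentration per test compound; detection: Fluo4 Ca2+ flux fluorescence; evaluation: per-well B score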
# TRPC4 agonist: opens the mouse TRPC4 cation channel | Q9QUQ5 | HEK293 TRPC4beta/mu-opioid, Fluo4 calcium fluorescence; active compounds read high | B-score at 10 µM | 310,000 tested, 0.49% active;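 active = B-score above 5 SD of library B-scores, and initial fluorescence ratio not above library mean plus 5 SD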;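 note: positive B-score marks a calcium rise read as TRPC4 activation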
#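 Assay system: HEK293 stable line with TRPC4beta plus mu-opioid receptor; schedule: 45 min room-temperature Fluo4 loading, 110 s read; technique: kinetic Fluo4 calcium fluorescence; evaluation: integrated baseline-normalised fluorescence ratio, converted to per-well B score; controls: buffer (low) and maximal DAMGO (high)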
# TRPC4 spec 2: mouse TRPC4 off-target activity of TRPC6 inhibitors, second screen. AID 2776. shares compounds with TRPC6 inh. inhibition, % at 10 µM. HEK293 TRPC4/MOR, membrane potential dye fluorescence; channel activated by saturating DAMGO dose. 920 tested, 42% active;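 active = compounds whose fluorescence signal differed from control wells by over 3 SD, either direction, in both duplicate plates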
# TRPC4 spec: selectivity of TRPC6 inhibitors: effect on mouse TRPC4; 920 tested, 61% active; activity change, negative = inhibition, % at 10 µM; HEK293 TRPC4/mu-opioid, membrane potential fluorescence; shares compounds with TRPC6 inh;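 active = rise or fall in signal beyond 3 SD of buffer-only wells in both replicate plates, either sign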;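 note: integrated kinetic ratio of fluorescence range over baseline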
# HEK293 MPD ctr 2-1: second check of TRPC6 inhibitor effects in parental HEK293 cells. shares compounds with TRPC6 inh. parental HEK293 membrane potential dye fluorescence; maximal acetylcholine challenge after compound addition. signal change vs control, % at 10 µM. 920 tested, 31% active. AID 2779;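 active = membrane potential signal moving either way by over 3 SD of the maximum-effect control, in both duplicate plates, meaning non-specific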
# HEK293 MPD ctr-1: checks TRPC6 inhibitor effects in parental HEK293 cells; shares compounds with TRPC6 inh; parental HEK293 membrane potential dye fluorescence; membrane potential signal change, % at 10 µM; 920 tested, 60% active;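 active = membrane potential signal shifting up or down by more than 3 SD of buffer-only wells, on both duplicate plates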
# HEK293 MPD ctr-2: counter-screen for TRPC6 modulators: effect in parental HEK293 cells. shares compounds with TRPC6 inh. membrane potential dye fluorescence. membrane potential signal change, % at 10 µM. 2,400 tested, 51% active. AID 488924;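 active = membrane potential signal moves up or down beyond 5 SD from buffer-only wells, on both duplicate plates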
# HEK293 MPD ctr 2-2: second counter-screen for TRPC6 modulators: effect in parental HEK293 cells; inhibition, % at 10 µM; 2,400 tested, 14% active; membrane potential dye fluorescence; after compound, maximal acetylcholine stimulation; shares compounds with TRPC6 inh;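 active = membrane potential signal drops by more than 5 SD from the mean control signal, in both duplicate plates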;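 note: plate controls were acetylcholine ECmax control wells for no effect and buffer only wells for full effect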
# TRPC4/MOR mod: mouse TRPC4 off-target activity of TRPC6 modulators; HEK293 TRPC4/mu-opioid, membrane potential fluorescence; shares compounds with TRPC6 inh; percent change from control (negative = decrease, positive = increase), % at 10 µM; 2,400 tested, 69% active;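 active = membrane potential signal moved up or down beyond 5 SD of buffer control wells, in both duplicate plates, actives on both sides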;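 note: plate controls were assay buffer wells for no effect and DAMGO maximal-effect wells for full effect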
# TRPC4/MOR inh 2: second check of whether TRPC6 modulators also affect mouse TRPC4; AID 488928; 2,400 tested, 55% active; inhibition, % at 10 µM; HEK293 TRPC4/mu-opioid, membrane potential dye fluorescence; stimulated with maximal-effect DAMGO; shares compounds with TRPC6 inh;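 active = drop in membrane potential signal beyond 5 SD of the control wells in both duplicate plates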;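 note: TRPC4 counter screen for TRPC6 hits run under conditions tuned for TRPC6 not TRPC4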
# TRPC6 inh conf: mouse TRPC6 inhibitor confirmation; inhibition, % at 10 µM; HEK293-TRPC6, membrane potential dye, ACh-evoked depolarization; 3,300 tested, 43% active; shares compounds with TRPC6 inh;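 active = fluorescence ratio falls more than 5 SD below the full-stimulation control mean, in both duplicate runs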;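 note: integrated fluorescence ratio of peak minus minimum over baseline after agonist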
# TRPC6 act conf: confirmation of mouse TRPC6 activators; shares compounds with TRPC6 inh; HEK293-TRPC6 membrane potential dye fluorescence, FDSS; activation, % at 10 µM; 2,800 tested, 11% active;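 active = ratio signal rise beyond 5 SD above unstimulated control wells' mean, seen in both duplicate runs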;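 note: plate controls were buffer EC0 wells for no effect and acetylcholine ECmax response for full effect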
# Starred values were filed as active, the others as inactive; i = inactive; x = no result shown; + = active, no number. The list is not random: actives were taken first. Their share in the collection is about 2.3%.
SMILES,TRPC6 act,TRPC4 potent,TRPC6 inh,TRPC4 inh,TRPC4 agonist,HEK293 MPD ctr-2,HEK293 MPD ctr 2-2,TRPC4/MOR mod,TRPC4/MOR inh 2,TRPC6 inh conf,TRPC6 act conf,others
Cc1ccccc1CC(=O)NC1CCCc2ccccc21 (stereo unspecified),i,i,i,i,i,x,x,x,x,x,x,
CCN(CC)CCN1C(=O)Cn2c(C)c(C)c3cccc1c32,i,i,-8.4*,i,i,i,i,-18%*,61%*,53%*,i,TRPC4 spec 2=50%*;TRPC4 spec=-17%*;HEK293 MPD ctr 2-1=i;HEK293 MPD ctr-1=-254%*
CC1CCN(C(=O)c2ccc3c(c2NCCO)C(=O)c2ccccc2C3=O)CC1,i,i,-7.7*,i,i,-209%*,i,-35%*,76%*,51%*,i,
Cc1nc2cc(-c3ccc(Cl)cc3)nn2c(NCCN(C)C)c1C,i,i,-6*,i,i,-89%*,i,-21%*,46%*,i,i,
N#CC(c1ccc(F)cc1)c1ccc(C(=O)c2ccc(F)cc2)cc1 (stereo unspecified),i,i,-7.4*,i,i,x,x,x,x,i,i,TRPC4 spec 2=i;TRPC4 spec=i;HEK293 MPD ctr 2-1=i;HEK293 MPD ctr-1=i
Cc1ccc(C2(CCNC(C)c3cccs3)CCOC(C(C)C)C2)cc1 (stereo unspecified),i,i,i,i,44*,x,x,x,x,x,x,
CCCCCCCCOC(=O)C[N+](C)(C)C/C=C(/C)Cl,i,i,-7.6*,i,i,x,x,x,x,61%*,i,TRPC4 spec 2=i;TRPC4 spec=0.1%*;HEK293 MPD ctr 2-1=i;HEK293 MPD ctr-1=2.3%*
Cc1ccc(N(CC(=O)NC2CCCCC2)C(=O)CCCC(=O)Nc2ccccn2)cc1,i,i,i,i,i,x,x,x,x,x,x,
c1ccc(C[n+]2cccc3c4ccccc4ccc32)cc1,i,i,-9.7*,i,i,-274%*,71%*,-46%*,64%*,68%*,i,
COCCCn1c(=NC(=O)c2ccccc2)c(C#N)cc2c(=O)n3cccc(C)c3nc21,i,i,-6.7*,i,i,i,i,i,i,i,i,
COc1ccc(CNC(=O)CN(C(=O)CCC(=O)Nc2ccccn2)c2ccc(C)cc2)cc1,i,i,i,i,i,x,x,x,x,x,x,
O=C(Cn1ccccc1=O)NCc1ccc(F)cc1,i,i,i,i,i,x,x,x,x,x,x,
Cc1nnc(SCC(=O)Nc2c(Cl)cccc2Cl)n(N)c1=O,i,i,i,i,i,x,x,x,x,x,x,
CC(=O)Cn1ncc(N2CCOCC2)c(Cl)c1=O,i,i,i,i,i,x,x,x,x,x,x,
CC(C)(C)c1ccc(Cn2c(=N)n(CC(O)c3ccco3)c3ccccc32)cc1 (stereo unspecified),i,i,-7.3*,i,i,x,x,x,x,67%*,i,TRPC4 spec 2=37%*;TRPC4 spec=11%*;HEK293 MPD ctr 2-1=i;HEK293 MPD ctr-1=8.7%*
COc1ccccc1NS(=O)(=O)c1ccc(C)c(C(=O)NCCCN2CCCC2=O)c1,i,i,i,i,i,x,x,x,x,x,x,
CC(C)(C)c1ccc2c(c1)N(CC(=O)N1CCCC1)C(=O)CO2,i,i,i,i,i,x,x,x,x,x,x,
Cc1ccc2c(c1)N(C(=O)CCC(=O)NCC(C)c1ccccc1)CC(C)O2 (stereo unspecified),i,i,i,i,i,x,x,x,x,x,x,
Oc1ccccc1/C=N/Nc1cc(N2CCCC2)nc(N2CCCC2)n1,i,i,-5.2*,i,i,i,i,16%*,i,i,x,
COc1c(/C=N/Nc2nc(N3CCCCC3)nc(N3CCCCC3)n2)cccc1[N+](=O)[O-],i,i,i,i,i,x,x,x,x,x,x,
O=C(NCC(=O)N(c1cccc(F)c1)C(C(=O)NC1CCCC1)c1ccco1)c1ccco1 (stereo unspecified),i,i,i,i,i,x,x,x,x,x,x,
Cc1ccc(S(=O)(=O)N2CCN(C(=O)C3=COCCO3)CC2)cc1C,i,i,-7*,i,i,x,x,x,x,i,i,TRPC4 spec 2=i;TRPC4 spec=-0.7%*;HEK293 MPD ctr 2-1=i;HEK293 MPD ctr-1=i
CS(=O)(=O)N(CC(O)CON=C1c2ccccc2-c2ccccc21)c1ccc(F)cc1 (stereo unspecified),i,i,i,i,i,x,x,x,x,x,x,
CC1CCN(CC(=O)Nc2ccc(Br)cc2[N+](=O)[O-])CC1,i,i,i,i,i,x,x,x,x,x,x,
COc1ccccc1C(C)NC(=O)c1ccccc1SCC(=O)N1CCCC1 (stereo unspecified),i,i,i,i,i,x,x,x,x,x,x,
SMILES,TRPC6 act,TRPC4 potent,TRPC6 inh,TRPC4 inh,TRPC4 agonist,HEK293 MPD ctr-2,HEK293 MPD ctr 2-2,TRPC4/MOR mod,TRPC4/MOR inh 2,TRPC6 inh conf,TRPC6 act conf,others
CCOC(=O)C1=NN(C(=O)c2ccc(C)cc2)C(O)(c2ccc(Cl)cc2)C1 (stereo unspecified),18*,i,-8*,i,90*,281%*,i,70%*,i,i,180%*,
Cc1ccc(C(C)(C)C)c(OCCCn2ccnc2)c1,i,i,i,i,i,x,x,x,x,x,x,
CSc1cccc(NC(=S)N2CCC(N(C)C3CCCCCC3)CC2)c1,i,i,-7.8*,i,i,x,x,x,x,i,i,TRPC4 spec 2=58%*;TRPC4 spec=i;HEK293 MPD ctr 2-1=i;HEK293 MPD ctr-1=0.9%*
COc1cccc(NC(=O)CN2C(=O)COc3ccc(S(=O)(=O)N4CCC(C)CC4)cc32)c1,i,i,i,i,i,x,x,x,x,x,x,
CCOC(=O)CSc1nc2ccsc2c(=O)n1C1CCN(C(=O)OCC)CC1,15*,i,-6.8*,i,i,133%*,i,34%*,i,i,60%*,
S=C(NCCc1ccccc1)NCCc1ccccc1,i,i,i,i,i,x,x,x,x,x,x,
Cc1cc(-c2ccccc2)n(-c2ccccc2)n1,i,i,i,i,i,x,x,x,x,x,x,

# Screening results as filed in PubChem BioAssay.
